NF-kB expr up: NF-kB expression increase, human neuronal cells | NF-kB reporter expression; stronger effect = higher value | fold change at 12.5 µM | 1.6% of 190,000 active | AID 1239; in the data active = fold change above about 3.3
STAT3 activator: increases IL-6 driven STAT3 reporter signal | U3A cells, IL-6 STAT3-luciferase reporter, luminescence; 100% = signal with IL-6 EC80 alone | activation (% of control), % at 5.6 µM | 0.91% of 190,000 active;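 active = activation above the screen-wide mean of compound activation plus 3 SD, cut at about 130% in these data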
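Material: STAT3-luciferase reporter U3A cells. Controls: IL-6-treated wells, 100% activation. Read-out: % activation versus median of IL-6-stimulated wells. Probe or stimulus: IL-6 stimulus at 33 ng/mL final. Timing: compound 1 h, then IL-6 6 h at 37 °C. Signal: reporter luminescence signal.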
STAT1 blocker: inhibitors of IFN-gamma induced STAT1 signaling; inhibition, % at 5.5 µM; 0.35% of 200,000 active; NIH 3T3 STAT1-luciferase reporter, luminescence; AID 920;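 active = inhibition above a set limit, the mean inhibition across all tested compounds plus 3 SD, cut at about 34% in these data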
APP 5'UTR act: APP 5'UTR luciferase reporter activation; 1% of 190,000 active; activation, % at 2 µM; SH-SY5Y APP 5'UTR luciferase reporter, luminescence; zero percent = DMSO vehicle wells;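 active = activation above a set limit, based on mean plus 3 SD of controls, cut at about 140% in these data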
STAT3 inh: STAT3 signaling inhibition; U3A cells, IL-6 STAT3-luciferase reporter, luminescence; host cell line lacks STAT1; inhibition, % at 5.5 µM; 0.89% of 190,000 active; AID 862;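 active = inhibition above the mean inhibition across all screened compounds plus 3 SD, cut at about 44% in these data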
STAT1 act: increases IFN-gamma driven STAT1 reporter signal | activation (% of control), % at 5.5 µM | AID 932 | NIH 3T3 STAT1-luciferase reporter, luminescence; 100% = IFN-gamma alone, no compound | 2.6% of 200,000 active;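 active = activation above the screen-wide mean activation plus 3 SD, cut at about 130% in these data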
Hits are given with their value. An excerpt weighted towards active compounds, which were near 4.9% of everything screened.

What do the screens show for `COc1ccccc1/C=C/C=N/NC(=O)c1ccccn1`?
NF-kB expr up: 4.6; STAT3 activator: inactive; STAT1 blocker: inactive; APP 5'UTR act: inactive; STAT3 inh: inactive; STAT1 act: 133

How did Cc1ccc(S(=O)(=O)N2CCCCC2)cc1NC(=O)COc1ccccc1F do in these assays?
NF-kB expr up: inactive; STAT3 activator: inactive; STAT1 blocker: inactive; APP 5'UTR act: inactive; STAT3 inh: inactive; STAT1 act: inactive

Results for COC(=O)C(Cc1c[nH]c2ccccc12)NC(=O)c1cc(-c2ccc(OC)c(OC)c2)oc1C (configuration not stated) ?
NF-kB expr up: inactive; STAT3 activator: inactive; STAT1 blocker: inactive; APP 5'UTR act: inactive; STAT3 inh: inactive; STAT1 act: inactive

How did c1ccc2c(c1)nnn2-c1ncnc2sccc12 do in these assays?
NF-kB expr up: inactive; STAT3 activator: inactive; STAT1 blocker: inactive; APP 5'UTR act: inactive; STAT3 inh: inactive; STAT1 act: 133.5

Results for Cn1ccnc1SCC(=O)c1cccc(Br)c1 ?
NF-kB expr up: inactive; STAT3 activator: inactive; STAT1 blocker: inactive; APP 5'UTR act: inactive; STAT3 inh: inactive; STAT1 act: inactive

How did C[C@H]1COC2=C1C(=O)C(=O)c1c2ccc2c1CCCC2(C)C do in these assays?
NF-kB expr up: inactive; STAT1 blocker: inactive; APP 5'UTR act: inactive; STAT1 act: 129

Results for O=C(c1ccc(Cl)s1)N1CCc2ccccc21 ?
NF-kB expr up: inactive; STAT3 activator: inactive; STAT1 blocker: inactive; APP 5'UTR act: inactive; STAT3 inh: inactive; STAT1 act: 144

How did CS(=O)(=O)N1CCc2cc(C(=O)NC3CC3)ccc21 do in these assays?
NF-kB expr up: inactive; STAT3 activator: inactive; STAT1 blocker: inactive; APP 5'UTR act: inactive; STAT3 inh: inactive; STAT1 act: inactive

How did Cc1sc2ncnc(N3CCN(c4ncccn4)CC3)c2c1C do in these assays?
NF-kB expr up: inactive; STAT3 activator: inactive; STAT1 blocker: inactive; APP 5'UTR act: inactive; STAT3 inh: inactive; STAT1 act: inactive

How did COc1cc(/C=N/NC(=O)c2ccccn2)cc2c1OCO2 do in these assays?
NF-kB expr up: inactive; STAT3 activator: inactive; STAT1 blocker: inactive; APP 5'UTR act: inactive; STAT3 inh: inactive; STAT1 act: 129

Results for N=c1c(C(=O)NCc2ccccc2)cc2c(=O)n3ccccc3nc2n1Cc1ccco1 ?
NF-kB expr up: 12.2; STAT3 activator: inactive; STAT1 blocker: inactive; APP 5'UTR act: inactive; STAT3 inh: inactive; STAT1 act: inactive

What do the screens show for `Cc1ccc(N2NC(C)(c3cccs3)NC2=S)cc1` (configuration not stated)?
NF-kB expr up: 3.3; STAT3 activator: inactive; STAT1 blocker: inactive; APP 5'UTR act: inactive; STAT3 inh: inactive; STAT1 act: inactive

What do the screens show for `CCCCN1CCc2c([nH]c3ccc(C)cc23)C1=O`?
NF-kB expr up: inactive; STAT3 activator: inactive; STAT1 blocker: inactive; APP 5'UTR act: inactive; STAT3 inh: inactive; STAT1 act: 151

What do the screens show for `COc1cc(-c2nnc(SCC(=O)N(C)C3CCS(=O)(=O)C3)o2)cc(OC)c1OC` (configuration not stated)?
NF-kB expr up: inactive; STAT3 activator: inactive; STAT1 blocker: inactive; APP 5'UTR act: inactive; STAT3 inh: inactive; STAT1 act: inactive

Results for CC1CCc2nc(NC(=O)C3CC3)sc2C1 (configuration not stated) ?
NF-kB expr up: inactive; STAT3 activator: inactive; STAT1 blocker: inactive; APP 5'UTR act: inactive; STAT3 inh: inactive; STAT1 act: inactive

How did CC(C)Cc1nnc(NC(=O)CSc2nc(O)c(-c3ccccc3)c(=O)[nH]2)s1 do in these assays?
NF-kB expr up: inactive; STAT3 activator: inactive; STAT1 blocker: inactive; APP 5'UTR act: inactive; STAT3 inh: inactive; STAT1 act: inactive

What do the screens show for `CCOc1cc2c(cc1OCC)C(c1ccccc1)N(c1ccccc1)C(=O)C2` (configuration not stated)?
NF-kB expr up: inactive; STAT3 activator: inactive; STAT1 blocker: inactive; APP 5'UTR act: inactive; STAT3 inh: inactive; STAT1 act: inactive

How did CCC(C)(C)C1CCC(=NNC(=S)Nc2ccccc2)CC1 (configuration not stated) do in these assays?
NF-kB expr up: inactive; STAT3 activator: inactive; STAT1 blocker: inactive; APP 5'UTR act: 152; STAT3 inh: inactive; STAT1 act: inactive

What do the screens show for `CCc1sc(C(=O)N2CCc3ccccc32)cc1C`?
NF-kB expr up: 8.3; STAT3 activator: inactive; STAT1 blocker: inactive; APP 5'UTR act: 189; STAT3 inh: inactive; STAT1 act: 134

Results for COc1ccc(-c2ccc(SCc3ccccn3)nn2)cc1OC ?
NF-kB expr up: inactive; STAT3 activator: inactive; STAT1 blocker: inactive; APP 5'UTR act: inactive; STAT3 inh: inactive; STAT1 act: inactive

Results for NC(=O)c1cc2ccc(O)cc2oc1=NCc1ccccc1 ?
NF-kB expr up: inactive; STAT3 activator: inactive; STAT1 blocker: inactive; APP 5'UTR act: inactive; STAT3 inh: inactive; STAT1 act: inactive

How did COc1ccc(CNC(=O)COC(=O)/C=C/c2cccc(Br)c2)cc1OC do in these assays?
NF-kB expr up: inactive; STAT3 activator: inactive; STAT1 blocker: inactive; APP 5'UTR act: inactive; STAT3 inh: inactive; STAT1 act: inactive

How did Cc1ccccc1COC(=O)c1nn(-c2ccccc2)nc1N do in these assays?
NF-kB expr up: inactive; STAT3 activator: inactive; STAT1 blocker: inactive; APP 5'UTR act: inactive; STAT3 inh: inactive; STAT1 act: inactive

What do the screens show for `O=C(/C=C/c1cccc([N+](=O)[O-])c1)Nc1ccc(Cl)cn1`?
NF-kB expr up: inactive; STAT3 activator: inactive; STAT1 blocker: inactive; APP 5'UTR act: inactive; STAT3 inh: inactive; STAT1 act: inactive

How did COc1ccc(N=Cc2oc3ccc4ccccc4c3c2O)cc1 do in these assays?
NF-kB expr up: inactive; STAT3 activator: 134; STAT1 blocker: inactive; APP 5'UTR act: inactive; STAT3 inh: inactive; STAT1 act: inactive

How did COCCCn1c(SCC(=O)N2CCc3ccccc32)nnc1-c1ccoc1C do in these assays?
STAT3 activator: 136; STAT1 blocker: inactive; APP 5'UTR act: inactive; STAT3 inh: inactive; STAT1 act: inactive

How did O=C(NCc1cccnc1)c1ccc([N+](=O)[O-])o1 do in these assays?
NF-kB expr up: 5.33; STAT3 activator: inactive; STAT1 blocker: inactive; APP 5'UTR act: inactive; STAT3 inh: inactive; STAT1 act: inactive

What do the screens show for `Cn1ccnc1SCc1cn2ccccc2n1`?
NF-kB expr up: inactive; STAT3 activator: inactive; STAT1 blocker: inactive; APP 5'UTR act: 241.5; STAT3 inh: inactive; STAT1 act: 143.6

What do the screens show for `c1ccc(-n2ncc3c(NCCCN4CCOCC4)ncnc32)cc1`?
NF-kB expr up: inactive; STAT3 activator: inactive; STAT1 blocker: inactive; APP 5'UTR act: inactive; STAT3 inh: inactive; STAT1 act: inactive

How did CCOCCCNc1ccc(-c2ccccc2)nn1 do in these assays?
NF-kB expr up: inactive; STAT3 activator: inactive; STAT1 blocker: inactive; APP 5'UTR act: inactive; STAT3 inh: inactive; STAT1 act: 140.2

What do the screens show for `CCN(CC)c1ccc(NC(=O)c2ccccc2OCC(=O)OC)cc1`?
NF-kB expr up: inactive; STAT3 activator: inactive; STAT1 blocker: inactive; APP 5'UTR act: inactive; STAT3 inh: inactive; STAT1 act: inactive
